Bioassay records deposited in PubChem by several laboratories.
This is one part of a sample in which hits are shown more often than they occur.
CHOP inhibitor: CHOP inhibition in unfolded protein response; 220,000 tested, 3.8% active; inhibition, % at 10 µM; CHO-K1 CHOP-promoter luciferase, tunicamycin-induced, 15-18 h;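 active means compounds that reduced the stress-induced luciferase reporter signal by more than about 70% of percent inhibition, limit read from the data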
UPR CHOP act: activators of apoptotic arm of unfolded protein response (CHOP); CHO-CHOP luciferase reporter, UPR activation, luminescence; percent of tunicamycin response over DMSO baseline; activation, % at 10 µM; 330,000 tested, 0.34% active; AID 449763;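 active means at 10 µM dose, activation of 40% or more, normalized to positive control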
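Test system: CHO-CHOP cells, stable luciferase reporter of PERK-eIF2a-CHOP signalling | Quantity: 500 CHO-CHOP cells per well | Buffer or medium: F12 plus 10% serum | Compound dosing: 10 µM single point, 0.5% DMSO | Schedule: 6 h compound treatment, 37 °C | Signal: Luciferase luminescence | Control set: Tunicamycin high control, DMSO low control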
VLA-4 inh: inhibition in a human VLA-4 binding assay | P13612 | VLA-4 expressing cells, ligand binding flow cytometry | inhibition, % (about 7 µM as worked out from the volumes in the protocol) | 330,000 tested, 0.2% active; in the data active means inhibition above about 50%
Target sequence (P13612 whole entry, looked up): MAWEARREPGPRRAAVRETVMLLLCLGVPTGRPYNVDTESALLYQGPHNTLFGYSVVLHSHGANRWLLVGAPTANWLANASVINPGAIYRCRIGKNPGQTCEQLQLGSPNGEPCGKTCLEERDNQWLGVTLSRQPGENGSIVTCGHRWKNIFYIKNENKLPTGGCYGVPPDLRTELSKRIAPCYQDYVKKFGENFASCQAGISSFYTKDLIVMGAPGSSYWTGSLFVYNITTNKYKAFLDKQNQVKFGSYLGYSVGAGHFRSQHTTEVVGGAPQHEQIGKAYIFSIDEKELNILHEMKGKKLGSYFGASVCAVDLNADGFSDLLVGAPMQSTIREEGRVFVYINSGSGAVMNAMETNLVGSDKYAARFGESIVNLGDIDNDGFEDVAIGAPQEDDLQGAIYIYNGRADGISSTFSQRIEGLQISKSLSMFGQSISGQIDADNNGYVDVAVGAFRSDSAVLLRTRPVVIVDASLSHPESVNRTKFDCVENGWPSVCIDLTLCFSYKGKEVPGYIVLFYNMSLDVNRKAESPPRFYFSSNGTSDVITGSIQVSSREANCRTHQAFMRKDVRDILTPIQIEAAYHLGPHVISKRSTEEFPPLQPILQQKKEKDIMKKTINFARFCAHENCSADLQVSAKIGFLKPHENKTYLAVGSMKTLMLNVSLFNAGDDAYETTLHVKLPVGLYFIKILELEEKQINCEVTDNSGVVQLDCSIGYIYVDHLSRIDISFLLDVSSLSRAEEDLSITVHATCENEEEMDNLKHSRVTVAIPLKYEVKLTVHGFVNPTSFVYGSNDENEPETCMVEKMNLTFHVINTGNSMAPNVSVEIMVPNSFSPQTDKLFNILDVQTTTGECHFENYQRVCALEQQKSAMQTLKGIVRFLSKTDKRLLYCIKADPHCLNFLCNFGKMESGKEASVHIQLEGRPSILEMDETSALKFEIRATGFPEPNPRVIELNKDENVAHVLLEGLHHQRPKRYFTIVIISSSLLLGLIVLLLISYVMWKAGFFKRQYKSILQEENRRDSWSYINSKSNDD
Beta2AR agonist: activates human beta-2 adrenergic receptor causing internalization; AID 504454; response, % (no concentration beside the values); 340,000 tested, 0.43% active; P07550; Am2.2-beta2AR cells, FAP receptor internalization, flow cytometry;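 active means response above a set limit, near 3 SD of response in nonfluorescent compounds, cut at about 42% in these data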
UPR XBP1 act: adaptive UPR (XBP1) activation; activation, % at 20 µM; CHO-XBP1 luciferase reporter, IRE1-XBP1 UPR activation, luminescence; percent of tunicamycin response, DMSO as zero; AID 463104; 330,000 tested, 0.33% active;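 active means versus positive control, 20 µM dose yields 30% or more activation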
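incubation = overnight seeding at 37 °C, 6 h compound treatment at 37 °C | assay system = CHO-XBP1 cells stably carrying IRE1-XBP1-driven luciferase reporter | input = 1000 cells per well | detection = luciferase luminescence | dosing = single point, 20 µM final compound, 1% DMSO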
Numbers stand for hits.

`CN(CC(=O)Nc1ccc(Cl)c(C(F)(F)F)c1)C(=O)CNC(=O)C1CCCCC1` gave UPR CHOP act inactive, VLA-4 inh inactive, Beta2AR agonist inactive and UPR XBP1 act inactive.
`CC(C)(C)C(=O)N(CCN(C(=O)C(C)(C)C)c1ccccc1)c1ccccc1` gave CHOP inhibitor 78, UPR CHOP act inactive, VLA-4 inh inactive, Beta2AR agonist inactive and UPR XBP1 act inactive.
For Cc1nc2[nH]c(=O)n(O)c(=O)c2s1 the results were Beta2AR agonist inactive.
Screening CCN1CCN(Cc2ccc(NC(=O)c3ccc(C)c(/C=C/c4cnc(Nc5cc(N6CCNCC6)nc(C)n5)cn4)c3)cc2C(F)(F)F)CC1 returned UPR CHOP act inactive, VLA-4 inh inactive, Beta2AR agonist inactive and UPR XBP1 act inactive.
For NC(=O)CC(NC(=O)Cc1ccc(Cl)cc1)c1ccc(N2CCN(c3ccccn3)CC2)c([N+](=O)[O-])c1 (centres undefined) the results were UPR CHOP act inactive, VLA-4 inh inactive, Beta2AR agonist inactive and UPR XBP1 act inactive.
`COc1cc(N/N=C(\C)c2ccc(N)cc2)nc(-c2ccccc2)n1` gave CHOP inhibitor 81, UPR CHOP act inactive, VLA-4 inh inactive, Beta2AR agonist inactive and UPR XBP1 act inactive.
O=C(Cn1c2ccccc2c(=O)c2ccccc21)Nc1ccccc1F was read as CHOP inhibitor inactive, UPR CHOP act inactive, VLA-4 inh inactive, Beta2AR agonist inactive and UPR XBP1 act inactive.
`O=C(/C=C/c1ccc(O)c([N+](=O)[O-])c1)c1ccc2ccccc2c1` gave UPR CHOP act inactive, VLA-4 inh inactive, Beta2AR agonist inactive and UPR XBP1 act inactive.
COc1cc(CNc2nc(C)c([N+](=O)[O-])c(C)c2C#N)cc(OC)c1OC was read as CHOP inhibitor 78.8, UPR CHOP act inactive, VLA-4 inh inactive, Beta2AR agonist inactive and UPR XBP1 act inactive.
For CC(C)c1ccc(CNn2cnnc2)cc1 the results were UPR CHOP act inactive, VLA-4 inh inactive, Beta2AR agonist inactive and UPR XBP1 act inactive.
O=C(/C=C/c1ccc2c(c1)OCO2)Nc1ccc(Cl)cn1 was read as CHOP inhibitor inactive, UPR CHOP act inactive, VLA-4 inh inactive, Beta2AR agonist inactive and UPR XBP1 act inactive.
`O=C1CC(c2cccc(Cl)c2)c2cc3c(cc2N1)CCC3` (centres undefined) gave CHOP inhibitor 86, UPR CHOP act inactive, VLA-4 inh inactive, Beta2AR agonist inactive and UPR XBP1 act inactive.
`O=C(c1cccs1)N1N=C(c2ccccc2)CC1c1ccccc1` (centres undefined) gave CHOP inhibitor 78, UPR CHOP act inactive, VLA-4 inh inactive, Beta2AR agonist inactive and UPR XBP1 act inactive.
For CCn1c(-c2cc(-c3ccc(C)c(C)c3)nc3ccccc23)n[nH]c1=S the results were CHOP inhibitor 76, UPR CHOP act inactive, VLA-4 inh inactive and UPR XBP1 act inactive.
`COc1ccc(CC(=O)Oc2ccc(F)cc2)cc1` gave UPR CHOP act inactive, VLA-4 inh inactive, Beta2AR agonist inactive and UPR XBP1 act inactive.
For Cc1ccc(NC2=C(Cl)C(=O)OC2OC(=O)c2ccccc2)c(C)c1 (centres undefined) the results were CHOP inhibitor 74, UPR CHOP act inactive, VLA-4 inh inactive, Beta2AR agonist inactive and UPR XBP1 act inactive.
`O=C(NNc1c2ccccc2nc2ccccc12)C12CC3CC(CC(C3)C1)C2` gave CHOP inhibitor inactive, UPR CHOP act inactive, VLA-4 inh inactive, Beta2AR agonist 45 and UPR XBP1 act inactive.
Screening Cc1cccc(Oc2cnn(C(C)(C)C)c(=O)c2Cl)c1 returned CHOP inhibitor 71, UPR CHOP act inactive, VLA-4 inh inactive, Beta2AR agonist inactive and UPR XBP1 act inactive.
Screening COC(=O)CCC(=O)c1ccn(S(=O)(=O)c2ccccc2)c1 returned UPR CHOP act inactive, VLA-4 inh inactive, Beta2AR agonist inactive and UPR XBP1 act inactive.
For CCc1ccc(C2CC(c3ccco3)=NN2S(C)(=O)=O)cc1 (centres undefined) the results were CHOP inhibitor 73, UPR CHOP act inactive, VLA-4 inh inactive, Beta2AR agonist inactive and UPR XBP1 act inactive.
`O=C(COc1ccc(-c2ccccc2)cc1)N/N=C/c1cc(O)ccc1Br` gave CHOP inhibitor 81.5, UPR CHOP act inactive, VLA-4 inh inactive, Beta2AR agonist inactive and UPR XBP1 act inactive.
`CC(C)(C)c1ccc(-n2ncc3c2CCCC3NC(=O)C2(C(N)=O)CC2)cc1` (centres undefined) gave UPR CHOP act inactive, VLA-4 inh inactive, Beta2AR agonist inactive and UPR XBP1 act inactive.
Screening Cc1ccc(-c2noc(CN3CCN(c4ccccc4F)CC3)n2)cc1 returned CHOP inhibitor 74, UPR CHOP act inactive, VLA-4 inh inactive, Beta2AR agonist inactive and UPR XBP1 act inactive.
Screening CCOC(=O)C1CCN(C(=O)CN(C)S(=O)(=O)c2ccc3c(c2)c(=O)n(C)c(=O)n3C)CC1 returned UPR CHOP act inactive, VLA-4 inh inactive, Beta2AR agonist inactive and UPR XBP1 act inactive.
`CN(C)CC(CCC(CN(C)C)C(=O)c1ccccc1)C(=O)c1ccccc1` (centres undefined) gave CHOP inhibitor 106 and Beta2AR agonist inactive.
COc1ccc(C2CC(C)(c3ccc(OC)cc3OC)Nc3ccccc3N2)c(OC)c1 (centres undefined) was read as CHOP inhibitor 80, UPR CHOP act inactive, VLA-4 inh inactive, Beta2AR agonist inactive and UPR XBP1 act inactive.
COC(=O)c1cc(NC(=O)Nc2cc(OC)ccc2OC)cc(C(=O)OC)c1 was read as CHOP inhibitor 78, UPR CHOP act inactive, VLA-4 inh inactive, Beta2AR agonist inactive and UPR XBP1 act inactive.
CCCCCCc1nc2ccccc2c(=O)n1NC(=O)c1c(O)c2cccc3c2n(c1=O)CCC3 was read as CHOP inhibitor 85.3.
Screening O=C(CCn1c2c(c3ccccc31)CCCC2)NNC(=O)c1cccc([N+](=O)[O-])c1 returned CHOP inhibitor inactive, UPR CHOP act inactive, VLA-4 inh inactive, Beta2AR agonist inactive and UPR XBP1 act inactive.
For COc1cccc(/C=C2\SC(=S)NC2=O)c1OS(=O)(=O)c1ccc(NC(C)=O)cc1 the results were CHOP inhibitor inactive, UPR CHOP act inactive, VLA-4 inh inactive, Beta2AR agonist 77 and UPR XBP1 act inactive.
CC1CCCN(S(=O)(=O)c2ccc(CN3C(=O)c4cccnc4C3=O)cc2)C1 (centres undefined) was read as UPR CHOP act inactive, VLA-4 inh inactive, Beta2AR agonist inactive and UPR XBP1 act inactive.
Screening CC1CCC(NC(=O)CN2C(=O)C3CC=CCC3C2=O)CC1 (centres undefined) returned UPR CHOP act inactive, VLA-4 inh inactive, Beta2AR agonist inactive and UPR XBP1 act inactive.
For COc1ccc(CCN2CC(C(=O)N(C)CCc3cn[nH]c3)CCC2=O)cc1 (centres undefined) the results were UPR CHOP act inactive, Beta2AR agonist inactive and UPR XBP1 act inactive.
